Experimental data of several laboratories.
Each line is one published result; the experiments were not run side by side.
speB: speB (Escherichia coli, UniProt P60651)
ASIC1: Acid-sensing ion channel 1 (ASIC1, Homo sapiens, UniProt P78348)

SMILES	target	observed	action	method	pH	quantity	value
COc1ccc2[nH]c(C)c(CC[N+](C)(C)C)c2c1	5-hydroxytryptamine receptor 2C (HTR2C, Homo sapiens, UniProt P28335)	calcium signal	agonist	–	–	EC50	> 5 µM
CC(C)=CCN=C(N)N	speB	enzyme activity	inhibitor	absorbance	pH 8.5	Ki	8.59 µM
CC[C@H](C)[C@@H]1NC(=O)[C@@H](NC(=O)[C@H](CCC(=O)O)NC(=O)[C@H](CC(N)=O)NC(=O)[C@@H](N)CO)CSSC[C@@H]2NC(=O)[C@@H]3CSSC[C@@H](C(=O)N[C@H](C(=O)N4CCC[C@H]4C(=O)N[C@H](C(=O)N4CCC[C@H]4C(=O)NCC(=O)O)[C@@H](C)CC)C(C)C)NC(=O)[C@H](C(C)C)NC(=O)[C@H](CCC(=O)O)NC(=O)[C@H](Cc4ccccc4)NC(=O)[C@H](CO)NC(=O)[C@H](Cc4c[nH]cn4)NC(=O)[C@H](CCCNC(=N)N)NC(=O)[C@H](CCCNC(=N)N)NC(=O)[C@H](CCCCN)NC(=O)[C@H](Cc4ccc(O)cc4)NC(=O)[C@H](CSSC[C@H](NC(=O)[C@H](CO)NC(=O)[C@H](CC(C)C)NC(=O)[C@H](Cc4c[nH]c5ccccc45)NC(=O)[C@H](CCCCN)NC(=O)[C@H](CCCNC(=N)N)NC1=O)C(=O)N[C@@H](C(C)C)C(=O)N[C@@H](CC(=O)O)C(=O)N[C@@H](CCCNC(=N)N)C(=O)N[C@@H](CCCCN)C(=O)N[C@@H](CC(N)=O)C(=O)N[C@@H](CC(=O)O)C(=O)N3)NC(=O)[C@H](CCC(=O)O)NC(=O)[C@H](CC(C)C)NC(=O)CNC(=O)[C@H](CCC(=O)O)NC2=O	ASIC1	binding	–	SPR	–	Kd	1.4 nM
O=S(=O)(O)c1ccc2c(N=Nc3c(O)ccc4ccccc34)cccc2c1	Bcl-2-related protein A1 (Mus musculus, UniProt Q07440, C113S/P104K)	ligand displacement	–	FP	–	Ki	1.62 µM
CNC(=O)c1ccc(-c2cnn3ccc(C(=O)N(C)c4ccc(Cl)c(C(=O)O)c4)cc23)cc1	5-hydroxytryptamine receptor 2B (HTR2B, Homo sapiens, UniProt P41595)	cell-free assay	–	–	–	IC50	> 30 µM
CN(C)C(=N)N=C(N)N	speB	enzyme activity	inhibitor	absorbance	pH 8.5	Ki	1250 µM
CC[C@H](C)[C@H](NC(=O)[C@@H]1CCCN1C(=O)[C@H](C)NC(=O)[C@@H]1CSSC[C@@H]2NC(=O)[C@H](CC(=O)O)NC(=O)[C@H](CCCNC(=N)N)NC(=O)[C@H](CCC(=O)O)NC(=O)[C@H](CCCNC(=N)N)NC(=O)CNC(=O)[C@H](CC(=O)O)NC(=O)[C@@H]3CSSC[C@H](NC(=O)[C@H](CCC(=O)O)NC(=O)[C@H](CC(C)C)NC(=O)CNC(=O)[C@H](C)NC(=O)[C@H](CSSC[C@H](NC(=O)[C@H](Cc4ccccc4)NC(=O)[C@@H](N)CO)C(=O)N[C@@H](CC(C)C)C(=O)N[C@@H](C(C)C)C(=O)N[C@@H](CCCCN)C(=O)N[C@@H](Cc4c[nH]c5ccccc45)C(=O)N[C@@H](CCCCN)C(=O)N[C@@H](CCC(N)=O)C(=O)N3)NC2=O)C(=O)N[C@@H](Cc2c[nH]c3ccccc23)C(=O)N[C@@H](CCCCN)C(=O)N[C@@H](CCCNC(=N)N)C(=O)N[C@@H](CCCNC(=N)N)C(=O)NCC(=O)N[C@@H](CC(N)=O)C(=O)N[C@@H](CCCCN)C(=O)N[C@@H](CO)C(=O)N[C@@H](CO)C(=O)N[C@@H](C(C)C)C(=O)N1)C(=O)N[C@H](C(=O)O)[C@@H](C)O	ASIC1	binding	–	SPR	pH 7.5	Kd	0.0277 nM
CNC(=O)c1ccc(-c2cnn3ccc(C(=O)N(C)c4ccc(Cl)c(C(=O)OC)c4)cc23)cc1	Casein kinase I isoform delta (CSNK1D, Homo sapiens, UniProt P48730)	enzyme activity	inhibitor	–	–	IC50	> 30 µM
